Results reported in ChEMBL document CHEMBL1148495, “Racemic and chiral sulfoxides as potential prodrugs of the COX-2 inhibitors Vioxx and Arcoxia” (Bioorg Med Chem Lett, 2006).
In brackets after ≈: the same amount, converted by molar mass.

Legend:
Liver microsomes [1] = experiment: Stability in human liver microsomes; assay type: ADME, Microsome
Method in brief: (§1)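 Compound at 5 µM was incubated with human or rat liver microsomes (1 mg/mL microsomal protein) for 30 min at 37 °C. Result is given as % metabolism.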

Liver microsomes [2] = experiment: Stability in rat liver microsomes; assay type: ADME, Microsome; method in brief: as §1
[3] = target: T1, Prostaglandin G/H synthase 2 (Homo sapiens) (UniProt P35354); experiment: Inhibition of COX2 in human whole blood at 10 uM; assay type: tissue-based
T1 sequence (whole entry): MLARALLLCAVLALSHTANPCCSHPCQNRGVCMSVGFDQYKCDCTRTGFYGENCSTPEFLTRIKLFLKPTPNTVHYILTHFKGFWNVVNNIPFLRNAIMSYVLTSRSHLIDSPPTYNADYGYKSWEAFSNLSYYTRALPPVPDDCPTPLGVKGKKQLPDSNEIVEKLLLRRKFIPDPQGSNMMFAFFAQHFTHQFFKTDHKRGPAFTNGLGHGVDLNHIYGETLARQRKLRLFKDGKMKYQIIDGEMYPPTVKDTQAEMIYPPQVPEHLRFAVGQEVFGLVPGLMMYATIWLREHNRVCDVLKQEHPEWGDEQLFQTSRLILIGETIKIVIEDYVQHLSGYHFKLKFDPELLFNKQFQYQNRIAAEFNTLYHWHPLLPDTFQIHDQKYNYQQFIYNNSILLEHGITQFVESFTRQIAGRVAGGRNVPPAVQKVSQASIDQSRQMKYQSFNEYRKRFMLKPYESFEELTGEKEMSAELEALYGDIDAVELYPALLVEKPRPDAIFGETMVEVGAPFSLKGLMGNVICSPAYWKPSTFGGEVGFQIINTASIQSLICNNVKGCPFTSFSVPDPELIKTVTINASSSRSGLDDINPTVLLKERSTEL

Rattus norvegicus [4] = experiment: Inhibition of yeast-induced pyresis in Wistar rat at 3 mg/kg, po; assay type: functional
Method in brief: (§2)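 Yeast-induced pyresis, an acute model run as a therapeutic protocol. Compounds were given as a single oral dose. Temperature was recorded at 1 h intervals from 1 to 5 h after dosing and expressed as % inhibition.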

[5] = AUC(0-t) in Wistar rat at 1 mg/kg, po; assay type: ADME, organism-based; parameters: dose 1 mg/kg, route oral; settings: plasma
Method in brief: (§3)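 Male Wistar rats given a single oral dose of 1 mg/kg as a suspension in 0.5% methylcellulose with 0.1% Tween 80. Plasma levels of sulfoxide prodrug and sulfone parent were followed over time. Cmax, tmax and AUC0-t are reported as means (n = 2–3) with SD.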

[6] = Solubility in PBS at pH 7.2; assay type: physicochemical
Rattus norvegicus [7] = experiment: Tmax for parent compound after prodrug dosing in Wistar rat at 1 mg/kg, po; assay type: ADME, organism-based; parameters: dose 1 mg/kg, route oral; settings: in vivo; method in brief: as §3
[8] = Solubility in SGF at pH 1.8; assay type: physicochemical
[9] = target: T2, Prostaglandin G/H synthase 2 (Homo sapiens, UniProt P35354); experiment: Inhibition of COX2 in human whole blood; assay type: tissue-based
T2 sequence (P35354 whole entry): T1 sequence (whole entry)

Rattus norvegicus [10] = experiment: AUC(0-t) for parent compound after prodrug dosing in Wistar rat at 1 mg/kg, po; assay type: ADME, organism-based, Plasma; parameters: dose 1 mg/kg, route oral; settings: in vivo; method in brief: as §3
Rattus norvegicus [11] = experiment: Cmax for parent compound after prodrug dosing in Wistar rat at 1 mg/kg, po; assay type: ADME, organism-based; parameters: dose 1 mg/kg, route oral; settings: in vivo; method in brief: as §3
Rattus norvegicus [12] = experiment: Inhibition of adjuvant-induced arthritis in Wistar rat at 1 mg/kg, po; assay type: functional
Method in brief: (§4)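 Adjuvant-induced arthritis in male Wistar rats, therapeutic protocol. Compounds were given orally once daily for 7 days, starting on day 14 after arthritis induction. Paw edema was measured 24 h after the last dose and expressed as % inhibition.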

[13] = Cmax in Wistar rat at 1 mg/kg, po; assay type: ADME, organism-based; parameters: dose 1 mg/kg, route oral; settings: in vivo; method in brief: as §3
[14] = Tmax in Wistar rat at 1 mg/kg, po; assay type: ADME, organism-based; parameters: dose 1 mg/kg, route oral; settings: in vivo; method in brief: as §3
Rattus norvegicus [15] = experiment: Inhibition of adjuvant-induced arthritis in Wistar rat at 0.3 mg/kg, po; assay type: functional; method in brief: as §4
Rattus norvegicus [16] = experiment: Inhibition of yeast-induced pyresis in Wistar rat at 1 mg/kg, po; assay type: functional; method in brief: as §2

Row | Compound | Stability (Liver microsomes [1]) [%] | Stability (Liver microsomes [2]) [%] | inhibition [3] [%] | AUC(0-t) [5] [ng·h/mL] | solubility [6] [µg/mL] | solubility [8] [µg/mL] | IC50 [9] [µM] | Cmax [13] [ng/mL] | Tmax [14] [min] | inhibition in vivo at 3 mg/kg (Rattus norvegicus [4]) [%] | Tmax (Rattus norvegicus [7]) [min] | AUC (Rattus norvegicus [10]) [ng·h/mL] | Cmax (Rattus norvegicus [11]) [ng/mL] | inhibition in vivo at 1 mg/kg (Rattus norvegicus [12]) [%] | inhibition in vivo at 0.3 mg/kg (Rattus norvegicus [15]) [%] | inhibition in vivo at 1 mg/kg (Rattus norvegicus [16]) [%]
1 | Cc1ccc(-c2ncc(Cl)cc2-c2ccc([S@@+](C)[O-])cc2)cn1 | 5 | 26 | 24.4 | – | – | – | – | – | – | – | – | – | – | – | – | –
2 | Cc1ccc(-c2ncc(Cl)cc2-c2ccc([S+](C)[O-])cc2)cn1 (stereo not drawn) | 6 | 21 | – | 578 | > 1000 | > 1000 | 3.7 | 133 | 36 | 49 | 18 | 803 | 254 | 67 | – | –
3 | Cc1ccc(-c2ncc(Cl)cc2-c2ccc([S@+](C)[O-])cc2)cn1 | 2 | 17 | – | – | – | – | 3.5 | – | – | – | – | – | – | – | – | –
4 | C[S+]([O-])c1ccc(C2=C(c3ccccc3)C(=O)OC2)cc1 (stereo not drawn) | 5 | 35 | – | 318 | 537 (≈ 1800 µM) | 717 (≈ 2400 µM) | 4.93 | 334 | 18 | – | 24 | 979 | 468 | – | 72 | 56

Second part, led by results:

Row | Stability (Liver microsomes [1]) [%] | Stability (Liver microsomes [2]) [%] | inhibition [3] [%] | AUC(0-t) [5] [ng·h/mL] | solubility [6] [µg/mL] | solubility [8] [µg/mL] | IC50 [9] [µM] | Cmax [13] [ng/mL] | Tmax [14] [min] | Compound | inhibition in vivo at 3 mg/kg (Rattus norvegicus [4]) [%] | Tmax (Rattus norvegicus [7]) [min] | AUC (Rattus norvegicus [10]) [ng·h/mL] | Cmax (Rattus norvegicus [11]) [ng/mL] | inhibition in vivo at 1 mg/kg (Rattus norvegicus [12]) [%] | inhibition in vivo at 0.3 mg/kg (Rattus norvegicus [15]) [%] | inhibition in vivo at 1 mg/kg (Rattus norvegicus [16]) [%]
5 | – | 38 | – | 531 | 15 (≈ 47.7 µM) | 16 (≈ 50.9 µM) | – | 237 | 24 | CS(=O)(=O)c1ccc(C2=C(c3ccccc3)C(=O)OC2)cc1 [ROFECOXIB] | – | – | – | – | – | 41 | 48
6 | 4 | 6 | – | 1660 | 104 (≈ 290 µM) | > 1000 | – | 427 | 18 | Cc1ccc(-c2ncc(Cl)cc2-c2ccc(S(C)(=O)=O)cc2)cn1 [ETORICOXIB] | 81 | – | – | – | 60 | – | –
7 | 4 | 40 | – | – | – | – | – | – | – | C[S@+]([O-])c1ccc(C2=C(c3ccccc3)C(=O)OC2)cc1 | – | – | – | – | – | – | –
8 | 1 | 49 | – | – | – | – | – | – | – | C[S@@+]([O-])c1ccc(C2=C(c3ccccc3)C(=O)OC2)cc1 | – | – | – | – | – | – | –
